Measured values: ChEMBL document CHEMBL2434966, “Novel N-4-piperazinyl-ciprofloxacin-chalcone hybrids: synthesis, physicochemical properties, anticancer and topoisomerase I and II inhibitory activity” (Eur J Med Chem, 2013)
In brackets after ≈: the same amount, converted by molar mass. Activity calls are given as the source filed them. The rule behind the calls is not given here.

Legend:
[1] = Aqueous solubility of the compound at pH 7.8 by UV spectroscopic analysis; assay type: physicochemical; details: aqueous solution
Outline: (§1)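 Excess solid (10 mg) shaken in buffer at pH 6.9 or 7.8, 37 °C. The filtrate was diluted into the linear calibration range and dissolved drug measured by UV absorbance at λmax 272 nm. Values are the average of at least three agreeing independent measurements.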

[2] = Octanol-phosphate buffer partition coefficient, log P of the compound after 5 hrs by shake-flask method; assay type: physicochemical
Outline: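 Shake-flask method: 100 µL of 0.2 mg/mL stock diluted into 1.9 mL phosphate buffer pH 7.4 plus 2 mL mutually saturated n-octanol, protected from light. Vortexed 3 min, shaken 5 h at 25 °C. Both phases assayed by UV at 272 nm; log P = log([octanol]/[aqueous]), run in triplicate.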

[3] = Aqueous solubility of the compound at pH 6.9 by UV spectroscopic analysis; assay type: physicochemical; details: aqueous solution; outline: as §1
[4] = target: DNA topoisomerase 2-alpha (Homo sapiens) (UniProt P11388); assay: Inhibition of human topoisomerase 2alpha-mediated relaxation of supercoiled pBR322 DNA at 20 uM after 30 mins by agarose gel electrophoresis relative to control
Outline: (§2)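 Human topo IIα (1 unit) with 200 ng supercoiled pBR322 in Tris-HCl pH 7.9, 50 mM NaCl, 5 mM MgCl2, 1 mM EDTA, 1 mM ATP, BSA, 30 min at 30 °C. DMSO was matched in the enzyme-only control. Stopped with EDTA; 1% agarose/TAE gel, ethidium stain, supercoiled band quantified by UV imaging. Etoposide was the positive control.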

[5] = target: DNA topoisomerase 2-alpha (Homo sapiens) (UniProt P11388); assay: Inhibition of human topoisomerase 2alpha-mediated relaxation of supercoiled pBR322 DNA at 100 uM after 30 mins by agarose gel electrophoresis relative to control; outline: as §2
[6] = target: T1, DNA topoisomerase 1 (Homo sapiens) (UniProt P11387); assay: Inhibition of human recombinant topoisomerase 1-mediated relaxation of supercoiled pBR322 DNA at 20 uM after 30 mins by agarose gel electrophoresis relative to control
T1 sequence (whole entry): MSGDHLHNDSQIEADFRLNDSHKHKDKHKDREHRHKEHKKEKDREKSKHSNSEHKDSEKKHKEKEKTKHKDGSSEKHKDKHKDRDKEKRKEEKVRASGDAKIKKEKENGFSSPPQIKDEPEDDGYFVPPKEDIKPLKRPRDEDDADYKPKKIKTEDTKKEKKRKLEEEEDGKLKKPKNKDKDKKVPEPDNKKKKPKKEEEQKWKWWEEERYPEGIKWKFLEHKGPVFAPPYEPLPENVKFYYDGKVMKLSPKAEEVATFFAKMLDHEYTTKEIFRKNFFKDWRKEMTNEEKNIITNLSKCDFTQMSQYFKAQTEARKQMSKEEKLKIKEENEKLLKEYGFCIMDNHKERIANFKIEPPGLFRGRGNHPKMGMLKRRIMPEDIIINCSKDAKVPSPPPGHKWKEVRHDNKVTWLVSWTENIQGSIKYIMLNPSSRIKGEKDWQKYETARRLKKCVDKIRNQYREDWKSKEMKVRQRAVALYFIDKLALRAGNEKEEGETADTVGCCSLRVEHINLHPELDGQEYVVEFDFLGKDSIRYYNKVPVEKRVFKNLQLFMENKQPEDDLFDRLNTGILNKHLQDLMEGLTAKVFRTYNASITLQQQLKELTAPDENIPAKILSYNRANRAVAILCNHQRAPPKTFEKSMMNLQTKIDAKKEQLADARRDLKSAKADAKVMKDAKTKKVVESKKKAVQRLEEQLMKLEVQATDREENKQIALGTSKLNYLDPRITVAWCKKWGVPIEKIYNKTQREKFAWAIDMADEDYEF
Outline: (§3)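 Recombinant human topo I (0.4 units) with 100 ng supercoiled pBR322, 37 °C for 30 min in Tris-HCl pH 7.9, 150 mM NaCl, 0.1% BSA, 1 mM spermidine, 5% glycerol. Compounds came from 20 mM DMSO stocks, with matched DMSO in the enzyme-only control. Stopped with sarcosyl; 1% agarose/TAE gel, ethidium stain, UV densitometry. Camptothecin was the positive control.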

[7] = target: T1, DNA topoisomerase 1 (Homo sapiens); assay: Inhibition of human recombinant topoisomerase 1-mediated relaxation of supercoiled pBR322 DNA at 100 uM after 30 mins by agarose gel electrophoresis relative to control; outline: as §3
[8] = target: T1, DNA topoisomerase 1 (Homo sapiens); assay: Inhibition of human topoisomerase 1-mediated unwinding of pHOT1 plasmid DNA up to 1000 uM after 30 mins by agarose gel electrophoresis
Outline: (§4)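 pHOT1 plasmid (100 ng) was first relaxed with excess human topo I (3 units) for 30 min at 37 °C in Tris-HCl pH 7.9. Variable compound amounts were then added for a further 30 min at 37 °C. Stopped with EDTA; 1% agarose/TAE gel at 15 V for 15 h, ethidium stain, supercoiled DNA quantified. m-AMSA was the positive control.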

HCT-116 = assay: Growth inhibition of human HCT116 cells at 10^-5 M after 48 hrs by sulforhodamine B assay; assay type: functional, cell-based
Outline: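 NCI 60-cell-line primary screen. Single concentration of 10^-5 M, 48 h incubation. End point by sulforhodamine B protein staining read spectrophotometrically. Reported as percent growth of treated cells relative to untreated control cells.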

NCI-H522 = assay: Growth inhibition of human NCI-H522 cells at 10^-5 M after 48 hrs by sulforhodamine B assay; assay type: functional, cell-based
Outline: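 NCI 60-cell-line primary one-dose screen. Cells were exposed to a single 10^-5 M concentration for 48 h. The end point was sulforhodamine B protein staining, read spectrophotometrically. Results are reported as percent growth of treated cells relative to untreated control cells.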

[9] = target: T1, DNA topoisomerase 1 (Homo sapiens); assay: Inhibition of human topoisomerase 1-mediated unwinding of pHOT1 plasmid DNA after 30 mins by agarose gel electrophoresis; outline: as §4

DNA topoisomerase 2-alpha (Homo sapiens), sequence (P11388 whole entry): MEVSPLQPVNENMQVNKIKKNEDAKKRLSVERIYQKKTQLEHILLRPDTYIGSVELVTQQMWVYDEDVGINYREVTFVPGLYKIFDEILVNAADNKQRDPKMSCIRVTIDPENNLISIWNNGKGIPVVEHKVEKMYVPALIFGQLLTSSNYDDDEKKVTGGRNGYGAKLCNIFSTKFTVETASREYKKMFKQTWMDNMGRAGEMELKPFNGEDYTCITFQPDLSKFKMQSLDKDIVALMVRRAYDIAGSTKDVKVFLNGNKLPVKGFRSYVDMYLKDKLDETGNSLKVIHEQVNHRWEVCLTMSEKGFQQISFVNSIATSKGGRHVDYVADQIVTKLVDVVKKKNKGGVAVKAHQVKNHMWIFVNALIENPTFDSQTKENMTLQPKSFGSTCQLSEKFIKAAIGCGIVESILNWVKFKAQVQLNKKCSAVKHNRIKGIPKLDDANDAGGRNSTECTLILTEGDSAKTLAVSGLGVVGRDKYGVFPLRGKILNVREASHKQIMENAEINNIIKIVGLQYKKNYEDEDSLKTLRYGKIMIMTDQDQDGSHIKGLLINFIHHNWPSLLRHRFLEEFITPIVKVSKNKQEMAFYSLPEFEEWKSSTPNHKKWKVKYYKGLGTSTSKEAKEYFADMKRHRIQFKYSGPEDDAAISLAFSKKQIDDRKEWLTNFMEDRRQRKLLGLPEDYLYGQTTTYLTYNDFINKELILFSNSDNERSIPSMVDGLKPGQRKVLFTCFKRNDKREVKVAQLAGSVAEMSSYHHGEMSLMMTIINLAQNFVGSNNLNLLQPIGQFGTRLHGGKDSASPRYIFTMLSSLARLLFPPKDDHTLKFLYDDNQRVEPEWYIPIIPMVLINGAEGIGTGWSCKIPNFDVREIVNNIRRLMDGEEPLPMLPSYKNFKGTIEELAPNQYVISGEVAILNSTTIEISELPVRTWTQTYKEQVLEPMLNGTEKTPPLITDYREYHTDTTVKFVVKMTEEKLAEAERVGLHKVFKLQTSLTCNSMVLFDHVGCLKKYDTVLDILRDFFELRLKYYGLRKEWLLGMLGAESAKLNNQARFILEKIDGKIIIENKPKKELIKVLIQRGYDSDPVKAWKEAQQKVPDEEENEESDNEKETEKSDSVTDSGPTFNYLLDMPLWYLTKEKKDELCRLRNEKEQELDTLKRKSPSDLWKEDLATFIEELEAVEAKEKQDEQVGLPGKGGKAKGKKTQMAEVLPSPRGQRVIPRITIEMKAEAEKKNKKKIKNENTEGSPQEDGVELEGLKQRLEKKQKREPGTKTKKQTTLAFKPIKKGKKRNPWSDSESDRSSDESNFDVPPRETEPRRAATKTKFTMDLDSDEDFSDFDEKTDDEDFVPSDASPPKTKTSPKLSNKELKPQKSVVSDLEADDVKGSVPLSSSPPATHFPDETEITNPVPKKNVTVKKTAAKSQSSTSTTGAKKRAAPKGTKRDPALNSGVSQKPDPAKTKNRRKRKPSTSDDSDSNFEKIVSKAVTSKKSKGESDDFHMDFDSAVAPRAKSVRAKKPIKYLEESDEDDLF

SMILES | solubility [1] | logP at 5 h [2] | solubility [3] | inhibition [4] | inhibition [5] | inhibition [6] | inhibition [7] | inhibition [8] | inhibition [9] | growth inhibition (GI) (HCT-116) | growth inhibition (GI) (NCI-H522)
O=C(CN1CCN(c2cc3c(cc2F)c(=O)c(C(=O)O)cn3C2CC2)CC1)Nc1ccc(C(=O)/C=C/c2ccccc2Cl)cc1 | 2.12 µg/mL (≈ 3.37 µM) | 1.29 | 2.45 µg/mL (≈ 3.89 µM) | 21.3% | 66.7% | 4.2% | 70.8% | – | – | – | –
COc1ccc(/C=C/C(=O)c2ccc(NC(=O)CN3CCN(c4cc5c(cc4F)c(=O)c(C(=O)O)cn5C4CC4)CC3)cc2)cc1 | 2.42 µg/mL (≈ 3.87 µM) | 0.684 | 2.98 µg/mL (≈ 4.77 µM) | 49.6% | 84.3% | 25.3% | 67.6% | inactive | – | Active | Active
COc1ccc(/C=C/C(=O)c2ccc(NC(=O)CN3CCN(c4cc5c(cc4F)c(=O)c(C(=O)O)cn5C4CC4)CC3)cc2)cc1OC | 0.68 µg/mL (≈ 1.04 µM) | 1.46 | 0.75 µg/mL (≈ 1.15 µM) | – | 9% | 2.5% | 73.2% | – | – | – | –
COc1cc(NS(C)(=O)=O)ccc1Nc1c2ccccc2nc2ccccc12 | – | – | – | – | – | – | – | – | Dose-dependent effect | – | –
Cc1ccc(/C=C/C(=O)c2ccc(NC(=O)CN3CCN(c4cc5c(cc4F)c(=O)c(C(=O)O)cn5C4CC4)CC3)cc2)c(C)c1 | 2.07 µg/mL (≈ 3.32 µM) | 1.47 | 2.12 µg/mL (≈ 3.4 µM) | 29.4% | 78.9% | 11% | 85.1% | – | – | – | –
O=C(CN1CCN(c2cc3c(cc2F)c(=O)c(C(=O)O)cn3C2CC2)CC1)Nc1ccc(C(=O)/C=C/c2ccc3c(c2)OCO3)cc1 | 2.24 µg/mL (≈ 3.51 µM) | 0.562 | 2.66 µg/mL (≈ 4.17 µM) | 43.8% | 85.7% | 25.9% | 91.3% | inactive | – | – | –

Further lines, with some results ahead:

solubility [1] | logP at 5 h [2] | solubility [3] | inhibition [4] | inhibition [5] | inhibition [6] | inhibition [7] | inhibition [8] | inhibition [9] | SMILES | growth inhibition (GI) (HCT-116) | growth inhibition (GI) (NCI-H522)
27.4 µg/mL (≈ 42.9 µM) | -0.0812 | 30.7 µg/mL (≈ 47.9 µM) | 8.8% | 82.8% | 11.1% | 90.5% | – | – | O=C(CN1CCN(c2cc3c(cc2F)c(=O)c(C(=O)O)cn3C2CC2)CC1)Nc1ccc(C(=O)/C=C/c2cccc([N+](=O)[O-])c2)cc1 | – | –
29.7 µg/mL (≈ 47.3 µM) | 0.302 | 34.4 µg/mL (≈ 54.7 µM) | 24.6% | 52.9% | 3.1% | 68.8% | – | – | O=C(CN1CCN(c2cc3c(cc2F)c(=O)c(C(=O)O)cn3C2CC2)CC1)Nc1ccc(C(=O)/C=C/c2cccc(Cl)c2)cc1 | – | –
2.23 µg/mL (≈ 3.54 µM) | 0.47 | 2.77 µg/mL (≈ 4.4 µM) | – | 27.7% | 0.4% | 67.5% | – | – | O=C(CN1CCN(c2cc3c(cc2F)c(=O)c(C(=O)O)cn3C2CC2)CC1)Nc1ccc(C(=O)/C=C/c2ccc(Cl)cc2)cc1 | Active | Active
